{"source": "ChEMBL document CHEMBL2163310", "about": "“Critical effect of peptide cyclization on the potency of peptide inhibitors against Dengue virus NS2B-NS3 protease” (J Med Chem, 2012)", "key": {"[1]": {"assay": "Inhibition of Dengue Virus 2 NS2B-NS3 protease using Benzoyl-Nle-Lys-Arg-Arg-AMC as substrate incubated for 3 mins prior to substrate addition by fluorimetric analysis", "parameters": "species or system dengue virus type 2", "outline": "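Ki by Dixon plot (1/v vs inhibitor) at 33 and 66 μM substrate. Fluorescence ex 356/em 438 nm; triplicate means.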"}, "[2]": {"assay": "Chemical stability at 16. 7 uM measured every 30 mins of 2.5 hrs in presence of Dengue Virus 2 NS2B-NS3 protease", "assay_type": "physicochemical"}, "[3]": {"assay": "Inhibition of trypsin using N-benzoyl-DL-arginine-p-nitroanilide as substrate by […] analysis"}, "[4]": {"assay": "Drug degradation assessed as compound activity lost at 3.3 uM measured every 30 mins of 2.5 hrs in presence of Dengue Virus 2 NS2B-NS3 protease", "assay_type": "physicochemical", "settings": "Dengue virus 2, Dengue virus 2 NS2B-NS3 protease; read-out: Drug degradation"}, "[5]": {"assay": "Drug degradation assessed as compound activity lost at 6.7 uM measured every 30 mins of 2.5 hrs in presence of Dengue Virus 2 NS2B-NS3 protease", "assay_type": "physicochemical", "settings": "Dengue virus 2, Dengue virus 2 NS2B-NS3 protease; read-out: Drug degradation"}, "[6]": {"assay": "Chemical stability assessed as compound remaining after 4 hrs in presence of cathepsin S", "assay_type": "physicochemical", "outline": "(§1)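 Peptide incubated with trypsin in 0.05 M Tris-HCl pH 7.8, 20 mM CaCl2 at 37 °C, or with cathepsin S in 50 mM NaAc pH 4.5, 25 mM NaCl, 5 mM DTT at room temperature. Digests analysed on HPLC C18 analytical column for remaining intact peptide.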"}, "[7]": {"assay": "Chemical stability assessed as compound remaining after 4 hrs in presence of trypsin", "assay_type": "physicochemical", "settings": "read-out: Stability", "outline": "as §1"}, "dengue virus type 2": {"tested_on": "dengue virus type 2", "assay": "Inhibition of Dengue Virus 2 NS2B-NS3 protease using Benzoyl-Nle-Lys-Arg-Arg-AMC as substrate at 167 uM incubated for 3 mins prior to substrate addition by fluorimetric analysis", "outline": "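Enzyme preincubated with inhibitor for 3 min at 37 °C before adding Bz-Nle-Lys-Arg-Arg-AMC substrate. Residual activity read by fluorescence, excitation 356 nm, emission 438 nm. Triplicate measurements averaged.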"}, "[8]": {"assay": "Chemical stability after 30 mins in presence of trypsin", "assay_type": "physicochemical", "settings": "isolated protein, 0.5 h", "outline": "as §1"}}, "note": "Activity calls are given as the source filed them. The rule behind the calls is not given here. Positions of bridges follow the written chain, without caps; N, C: chain ends. Residues, ends and D or L forms follow the SMILES beside them."}
{"compound": "CC(C)C[C@@H]1NC(=O)[C@H](CCCCN)NC(=O)[C@H](Cc2ccc(O)cc2)NC(=O)CNC(=O)[C@@H]2CSSC[C@H](NC1=O)C(=O)N[C@@H](Cc1cnc[nH]1)C(=O)N1C[C@H](O)C[C@H]1C(=O)N[C@H](C(=O)O)CSSC[C@H](NC(=O)[C@@H](NC(=O)CNC(=O)[C@@H](N)CC(N)=O)C(C)C)C(=O)N2", "values": [{"measurement": "Ki", "setting": "[1]", "value": 9, "unit": "µM"}]}
{"compound": "CC(C)C[C@@H]1NC(=O)[C@H](CCCCN)NC(=O)CNC(=O)CNC(=O)[C@@H](N)CSSC[C@@H](C(=O)O)NC1=O", "note": "(H-CGGKLC-OH; disulfide 1-6)", "values": [{"measurement": "Ki", "setting": "[1]", "value": 15.1, "unit": "µM"}]}
{"compound": "CC(C)C[C@@H]1NC(=O)CNC(=O)[C@H](Cc2ccc(O)cc2)NC(=O)CNC(=O)[C@@H](N)CSSC[C@@H](C(=O)O)NC1=O", "note": "(H-CGYGLC-OH; disulfide 1-6)", "values": [{"measurement": "Ki", "setting": "[1]", "value": "> 100", "unit": "µM"}]}
{"compound": "NCCCC[C@@H]1NC(=O)[C@H](Cc2ccc(O)cc2)NC(=O)CNC(=O)[C@@H](N)CSSC[C@@H](C(=O)O)NC(=O)CNC1=O", "note": "(H-CGYKGC-OH; disulfide 1-6)", "values": [{"measurement": "Ki", "setting": "[1]", "value": 12, "unit": "µM"}]}
{"compound": "N=C(N)NCCC[C@@H]1NC(=O)[C@H](CCCCN)NC(=O)[C@H](Cc2ccc(O)cc2)NC(=O)CNC(=O)[C@@H](N)CSSC[C@@H](C(=O)O)NC1=O", "note": "(H-CGYKRC-OH; disulfide 1-6)", "values": [{"measurement": "Ki", "setting": "[1]", "value": 5, "unit": "µM"}]}
{"compound": "C[C@@H]1NC(=O)CNC(=O)[C@H](CO)NC(=O)[C@H](CCCCN)NC(=O)[C@H](CCCNC(=N)N)NC(=O)C(CCCCN)NC(=O)CNC1=O", "note": "(single isomer, unassigned)", "values": [{"measurement": "Ki", "setting": "[1]", "value": 11.3, "unit": "µM"}, {"measurement": "Stability", "setting": "[2]", "value": "Stable"}]}
{"compound": "N=C(N)NCCC[C@@H]1NC(=O)C(CCCCN)NC(=O)CNC(=O)[C@@H](N)CSSC[C@@H](C(=O)O)NC(=O)[C@H](CO)NC(=O)[C@H](CCCCN)NC1=O", "note": "(single isomer, unassigned)", "values": [{"measurement": "Ki", "setting": "[3]", "value": "> 100", "unit": "µM"}, {"measurement": "metabolised at 2.5 h, 3.3 µM", "setting": "[4]", "value": 50, "unit": "%"}, {"measurement": "Ki", "setting": "[1]", "value": 1.4, "unit": "µM"}, {"measurement": "metabolised at 2.5 h, 6.7 µM", "setting": "[5]", "value": 50, "unit": "%"}]}
{"compound": "CC(C)C[C@@H]1NC(=O)[C@H](CCCCN)NC(=O)[C@H](CCCNC(=N)N)NC(=O)C(CCCCN)NC(=O)CNC(=O)[C@@H](N)CSSC[C@@H](C(=O)O)NC1=O", "note": "(single isomer, unassigned)", "values": [{"measurement": "metabolised at 2.5 h, 3.3 µM", "setting": "[4]", "value": 50, "unit": "%"}, {"measurement": "Ki", "setting": "[1]", "value": 2.5, "unit": "µM"}, {"measurement": "metabolised at 2.5 h, 6.7 µM", "setting": "[5]", "value": 50, "unit": "%"}]}
{"compound": "N=C(N)NCCC[C@@H]1NC(=O)C(CCCCN)NC(=O)CNC(=O)[C@@H](N)CSSC[C@@H](C(=O)O)NC(=O)[C@H](CCCNC(=N)N)NC1=O", "note": "(single isomer, unassigned)", "values": [{"measurement": "Ki", "setting": "[1]", "value": 3.5, "unit": "µM"}]}
{"compound": "C[C@@H]1NC(=O)[C@@H](CS)NC(=O)CNC(=O)[C@H](CO)NC(=O)[C@H](CCCCN)NC(=O)[C@H](CCCNC(=N)N)NC(=O)C(CCCCN)NC(=O)CNC1=O", "note": "(single isomer, unassigned)", "values": [{"measurement": "Ki", "setting": "[3]", "value": "> 100", "unit": "µM"}, {"measurement": "metabolised at 2.5 h, 3.3 µM", "setting": "[4]", "value": 25, "unit": "%"}, {"measurement": "Ki", "setting": "[1]", "value": 2.2, "unit": "µM"}, {"measurement": "Stability", "setting": "[6]", "value": "Stable"}, {"measurement": "remaining at 4 h", "setting": "[7]", "value": 50, "unit": "%"}]}
{"compound": "CC(C)C[C@@H]1NC(=O)[C@H](CCCCN)NC(=O)C(Cc2ccc(O)cc2)NC(=O)CNC(=O)[C@@H](N)CSSC[C@@H](C(=O)O)NC1=O", "note": "(single isomer, unassigned)", "values": [{"measurement": "Ki", "setting": "[3]", "value": "> 100", "unit": "µM"}, {"measurement": "inhibition", "setting": "dengue virus type 2", "value": "inactive"}, {"measurement": "Ki", "setting": "[1]", "value": 12.5, "unit": "µM"}]}
{"compound": "H-CAGKRKSG-OH", "values": [{"measurement": "Ki", "setting": "[1]", "value": 42, "unit": "µM"}, {"measurement": "Stability", "setting": "[8]", "value": "Stable"}]}
